Measured values: ChEMBL document CHEMBL4808213, “2-(Halogenated Phenyl) acetamides and propanamides as potent TRPV1 antagonists” (Bioorg Med Chem Lett, 2021)
Activity calls are given as the source filed them. The calls are words filed in the database; no cut-off is given here.

Tested on: Mus musculus
Test: Analgesic activity in ip dosed mouse model of formalin-induced paw edema assessed as reduction in pain behaviour by measuring effective dose in 2nd phase
Type: functional
Settings: not given
How it was run: (§1)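 Formalin test in mice, with antagonist given by intraperitoneal injection before testing. Nociceptive behaviour was scored separately in the 1st and 2nd phases. Several doses were tested, and ED50 for each phase was derived from the dose-response.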

Row | SMILES | ED50 [mg/kg]
1 | CC(C)(C)c1cc(CNC(=O)Cc2cccc(F)c2F)n(-c2cccc(Cl)c2)n1 | 29.5

Target: T1, Transient receptor potential cation channel subfamily V member 1 (Homo sapiens, UniProt Q8NER1)
Test: Partial agonist activity at human TRPV1 expressed in CHO cells
Type: cell-based
Settings: filed as partial agonist

T1 sequence (Q8NER1 whole entry): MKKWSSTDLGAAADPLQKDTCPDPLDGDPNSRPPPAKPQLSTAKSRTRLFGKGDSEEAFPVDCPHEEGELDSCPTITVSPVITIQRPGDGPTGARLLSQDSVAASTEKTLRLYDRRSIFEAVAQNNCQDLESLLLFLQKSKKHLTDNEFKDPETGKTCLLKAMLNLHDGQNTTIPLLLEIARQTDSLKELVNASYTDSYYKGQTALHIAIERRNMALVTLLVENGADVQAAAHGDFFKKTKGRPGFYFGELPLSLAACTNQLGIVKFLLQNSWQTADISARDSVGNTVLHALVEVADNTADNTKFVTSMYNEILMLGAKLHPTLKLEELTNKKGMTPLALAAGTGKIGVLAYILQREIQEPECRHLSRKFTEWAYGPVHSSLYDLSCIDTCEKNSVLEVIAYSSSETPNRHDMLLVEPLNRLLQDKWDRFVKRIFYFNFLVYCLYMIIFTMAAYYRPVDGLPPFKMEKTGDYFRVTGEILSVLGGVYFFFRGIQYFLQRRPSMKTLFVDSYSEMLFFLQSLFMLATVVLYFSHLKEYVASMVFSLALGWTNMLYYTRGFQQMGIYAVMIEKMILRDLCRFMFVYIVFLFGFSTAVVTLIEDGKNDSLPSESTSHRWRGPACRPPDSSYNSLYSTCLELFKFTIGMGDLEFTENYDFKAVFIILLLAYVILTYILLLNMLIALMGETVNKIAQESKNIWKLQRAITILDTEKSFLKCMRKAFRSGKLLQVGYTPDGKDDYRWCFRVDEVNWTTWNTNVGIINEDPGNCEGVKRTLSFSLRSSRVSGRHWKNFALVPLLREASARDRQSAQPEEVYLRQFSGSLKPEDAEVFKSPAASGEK

Row | Activity | SMILES
2 | Active | CC1CCN(c2nc(C(F)(F)F)ccc2CNC(=O)Cc2ccc(F)c(F)c2)CC1
3 | Active | O=C(Cc1ccc(F)cc1)NCc1cc(C(F)(F)F)nn1-c1cccc(Cl)c1
4 | Active | CC1CCN(c2nc(C(F)(F)F)ccc2CNC(=O)C(C)c2ccc(Cl)c(Cl)c2)CC1 (configuration not stated)
5 | Active | O=C(Cc1ccc(F)c(F)c1)NCc1cc(C(F)(F)F)nn1-c1cccc(Cl)c1
6 | Active | CC1CCN(c2nc(C(F)(F)F)ccc2CNC(=O)C(C)c2ccc(Cl)cc2)CC1 (configuration not stated)
7 | Active | CC1CCN(c2nc(C(F)(F)F)ccc2CNC(=O)C(C)c2ccc(Cl)c(F)c2)CC1 (configuration not stated)
8 | Active | CC1CCN(c2nc(C(F)(F)F)ccc2CNC(=O)Cc2ccc(Cl)c(F)c2)CC1
9 | Active | CC1CCN(c2nc(C(F)(F)F)ccc2CNC(=O)C(C)c2ccc(F)cc2F)CC1 (configuration not stated)

The next lines start with the compound.

Row | SMILES | Activity
10 | CC(C(=O)NCc1cc(C(C)(C)C)nn1-c1cccc(Cl)c1)c1cccc(Cl)c1Cl (configuration not stated) | Active
11 | CC(C(=O)NCc1cc(C(F)(F)F)nn1-c1cccc(Cl)c1)c1ccc(F)c(F)c1 (configuration not stated) | Active
12 | CC(C)(C)c1cc(CNC(=O)Cc2ccc(F)cc2F)n(-c2cccc(Cl)c2)n1 | Active
13 | CC(C)(C)c1cc(CNC(=O)Cc2cc(F)ccc2F)n(-c2cccc(Cl)c2)n1 | Active
14 | CC(C(=O)NCc1cc(C(C)(C)C)nn1-c1cccc(Cl)c1)c1cccc(F)c1F (configuration not stated) | Active
15 | CC(C(=O)NCc1cc(C(C)(C)C)nn1-c1cccc(Cl)c1)c1cc(F)ccc1F (configuration not stated) | Active
16 | CC(C)(C)c1cc(CNC(=O)Cc2ccc(Cl)c(F)c2)n(-c2cccc(Cl)c2)n1 | Active
17 | CC(C(=O)NCc1cc(C(F)(F)F)nn1-c1cccc(Cl)c1)c1ccc(Cl)cc1 (configuration not stated) | Active
18 | CC(C)(C)c1cc(CNC(=O)Cc2ccccc2F)n(-c2cccc(Cl)c2)n1 | Active
19 | CC(C(=O)NCc1cc(C(F)(F)F)nn1-c1cccc(Cl)c1)c1cccc(Cl)c1 (configuration not stated) | Active
20 | CC(C(=O)NCc1cc(C(F)(F)F)nn1-c1cccc(Cl)c1)c1ccc(F)cc1 (configuration not stated) | Active
21 | CC(C)(C)c1cc(CNC(=O)Cc2ccc(Cl)c(Cl)c2)n(-c2cccc(Cl)c2)n1 | Active
22 | CC(C(=O)NCc1cc(C(C)(C)C)nn1-c1cccc(Cl)c1)c1ccccc1Cl (configuration not stated) | Active
23 | CC(C(=O)NCc1cc(C(F)(F)F)nn1-c1cccc(Cl)c1)c1ccc(F)cc1F (configuration not stated) | Active
24 | CC(C(=O)NCc1cc(C(F)(F)F)nn1-c1cccc(Cl)c1)c1cccc(F)c1 (configuration not stated) | Active
25 | CC(C(=O)NCc1cc(C(C)(C)C)nn1-c1cccc(Cl)c1)c1c(F)cccc1F (configuration not stated) | Active
26 | CC(C)(C)c1cc(CNC(=O)Cc2cc(F)cc(F)c2)n(-c2cccc(Cl)c2)n1 | Active
27 | CC(C(=O)NCc1cc(C(F)(F)F)nn1-c1cccc(Cl)c1)c1cc(F)cc(F)c1 (configuration not stated) | Active

Tested on: Mus musculus
Test: Analgesic activity in ip dosed mouse model of formalin-induced paw edema assessed as reduction in pain behaviour by measuring effective dose in 1st phase
Type: functional
Settings: not given
How it was run: as §1

Row | SMILES | ED50 [mg/kg]
28 | CC(C)(C)c1cc(CNC(=O)Cc2cccc(F)c2F)n(-c2cccc(Cl)c2)n1 | 50.5

Tested on: Mus musculus
Test: Analgesic activity in ip dosed mouse model of formalin-induced paw edema
Type: functional, organism-based
Settings: not given
How it was run: as §1

Row | SMILES | Activity
29 | CC1CCN(c2nc(C(F)(F)F)ccc2CNC(=O)Cc2c(F)cccc2Cl)CC1 | inactive

Tested on: Mus musculus
Test: Analgesic activity in mouse model of formalin-induced paw edema assessed as induction of hyperthermia at 10 mg/kg, ip
Type: functional, organism-based
Settings: not given
How it was run: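 Mice received 10 mg/kg intraperitoneally, and body temperature was then measured to check for hyperthermia.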

Row | SMILES | Activity
30 | CC(C)(C)c1cc(CNC(=O)Cc2cccc(F)c2F)n(-c2cccc(Cl)c2)n1 | inactive

Target: T1, Transient receptor potential cation channel subfamily V member 1
Test: Antagonist activity at human TRPV1 expressed in CHO cells assessed as inhibition of capsaicin-induced TRPV1 activation by FLIPR method
Type: cell-based
Settings: not given

Row | Ki [nM] | SMILES
31 | 11.5 | O=C(Cc1cccc(F)c1F)NCc1cc(C(F)(F)F)nn1-c1cccc(Cl)c1
32 | 46 | CC1CCN(c2nc(C(F)(F)F)ccc2CNC(=O)Cc2ccc(Cl)cc2Cl)CC1
33 | 39.7 | CC1CCN(c2nc(C(F)(F)F)ccc2CNC(=O)Cc2c(Cl)cccc2Cl)CC1
34 | 0.3 | CC1CCN(c2nc(C(F)(F)F)ccc2CNC(=O)[C@@H](C)c2ccc(NS(C)(=O)=O)c(F)c2)CC1 (racemic)
35 | 3.8 | O=C(Cc1ccc(Cl)c(Cl)c1)NCc1cc(C(F)(F)F)nn1-c1cccc(Cl)c1
36 | 43.3 | O=C(Cc1ccc(F)cc1F)NCc1cc(C(F)(F)F)nn1-c1cccc(Cl)c1
37 | 19.9 | CC(C)(C)c1cc(CNC(=O)Cc2ccc(F)cc2Cl)n(-c2cccc(Cl)c2)n1
38 | 58.9 | O=C(Cc1cc(F)ccc1F)NCc1cc(C(F)(F)F)nn1-c1cccc(Cl)c1
39 | 9.8 | CC1CCN(c2nc(C(F)(F)F)ccc2CNC(=O)Cc2ccc(F)c(C(F)(F)F)c2)CC1
40 | 38.8 | O=C(Cc1ccc(F)cc1Cl)NCc1cc(C(F)(F)F)nn1-c1cccc(Cl)c1
41 | 20.9 | O=C(Cc1ccc(Cl)c(F)c1)NCc1cc(C(F)(F)F)nn1-c1cccc(Cl)c1
42 | 14.2 | CC1CCN(c2nc(C(F)(F)F)ccc2CNC(=O)Cc2ccc(F)cc2Cl)CC1
43 | 4.9 | CC1CCN(c2nc(C(F)(F)F)ccc2CNC(=O)Cc2cccc(Cl)c2Cl)CC1
44 | 2.6 | CC1CCN(c2nc(C(F)(F)F)ccc2CNC(=O)Cc2c(F)cccc2Cl)CC1
45 | 6.1 | CC1CCN(c2nc(C(F)(F)F)ccc2CNC(=O)Cc2cccc(Cl)c2)CC1
46 | 22.6 | O=C(Cc1cccc(Cl)c1Cl)NCc1cc(C(F)(F)F)nn1-c1cccc(Cl)c1

Further lines, the compound ahead of its results:

Row | SMILES | Ki [nM]
47 | CC(C)(C)c1cc(CNC(=O)Cc2ccc(Cl)cc2Cl)n(-c2cccc(Cl)c2)n1 | 16.7
48 | O=C(Cc1cc(F)cc(F)c1)NCc1cc(C(F)(F)F)nn1-c1cccc(Cl)c1 | 13.7
49 | O=C(Cc1ccc(Cl)cc1)NCc1cc(C(F)(F)F)nn1-c1cccc(Cl)c1 | 6.3
50 | CC(C)(C)c1cc(CNC(=O)Cc2cccc(F)c2F)n(-c2cccc(Cl)c2)n1 | 6.9
51 | C[C@H](C(=O)NCc1cc(C(C)(C)C)nn1-c1cccc(Cl)c1)c1ccc(NS(C)(=O)=O)c(F)c1 | 0.3
52 | CC(C)(C)c1cc(CNC(=O)Cc2c(F)cccc2Cl)n(-c2cccc(Cl)c2)n1 | 19

Target: T1, Transient receptor potential cation channel subfamily V member 1
Test: Agonist activity at human TRPV1 expressed in CHO cells
Type: cell-based
Settings: filed as agonist

Row | Activity | SMILES
53 | Active | CC1CCN(c2nc(C(F)(F)F)ccc2CNC(=O)Cc2ccc(Cl)cc2)CC1
54 | Active | CC1CCN(c2nc(C(F)(F)F)ccc2CNC(=O)Cc2ccc(F)cc2F)CC1
55 | Active | CC1CCN(c2nc(C(F)(F)F)ccc2CNC(=O)C(C)c2cccc(F)c2)CC1 (configuration not stated)
56 | Active | CC1CCN(c2nc(C(F)(F)F)ccc2CNC(=O)Cc2ccc(F)cc2)CC1
57 | Active | CC1CCN(c2nc(C(F)(F)F)ccc2CNC(=O)C(C)c2ccc(F)c(F)c2)CC1 (configuration not stated)
58 | Active | CC1CCN(c2nc(C(F)(F)F)ccc2CNC(=O)C(C)c2ccc(F)cc2Cl)CC1 (configuration not stated)
59 | Active | CC1CCN(c2nc(C(F)(F)F)ccc2CNC(=O)C(C)c2ccc(F)cc2)CC1 (configuration not stated)

Further lines, the compound ahead of its results:

Row | SMILES | Activity
60 | CC(C(=O)NCc1cc(C(C)(C)C)nn1-c1cccc(Cl)c1)c1cc(F)cc(F)c1 (configuration not stated) | Active
61 | CC(C(=O)NCc1cc(C(C)(C)C)nn1-c1cccc(Cl)c1)c1ccc(Cl)c(F)c1 (configuration not stated) | Active
62 | CC(C)(C)c1cc(CNC(=O)Cc2ccc(F)c(F)c2)n(-c2cccc(Cl)c2)n1 | Active
63 | CC(C(=O)NCc1cc(C(C)(C)C)nn1-c1cccc(Cl)c1)c1ccc(F)cc1F (configuration not stated) | Active
64 | CC(C(=O)NCc1cc(C(C)(C)C)nn1-c1cccc(Cl)c1)c1ccc(Cl)cc1Cl (configuration not stated) | Active
65 | CC(C(=O)NCc1cc(C(C)(C)C)nn1-c1cccc(Cl)c1)c1ccc(Cl)cc1 (configuration not stated) | Active
66 | CC(C(=O)NCc1cc(C(C)(C)C)nn1-c1cccc(Cl)c1)c1ccccc1F (configuration not stated) | Active
67 | CC(C(=O)NCc1cc(C(C)(C)C)nn1-c1cccc(Cl)c1)c1ccc(F)c(Cl)c1 (configuration not stated) | Active
68 | CC(C)(C)c1cc(CNC(=O)Cc2ccc(F)c(Cl)c2)n(-c2cccc(Cl)c2)n1 | Active
69 | CC(C)(C)c1cc(CNC(=O)Cc2cccc(Cl)c2)n(-c2cccc(Cl)c2)n1 | Active
70 | CC(C)(C)c1cc(CNC(=O)Cc2cccc(F)c2)n(-c2cccc(Cl)c2)n1 | Active
71 | CC(C(=O)NCc1cc(C(C)(C)C)nn1-c1cccc(Cl)c1)c1ccc(Cl)c(Cl)c1 (configuration not stated) | Active
72 | CC(C(=O)NCc1cc(C(C)(C)C)nn1-c1cccc(Cl)c1)c1ccc(F)cc1 (configuration not stated) | Active
73 | CC(C(=O)NCc1cc(C(C)(C)C)nn1-c1cccc(Cl)c1)c1ccc(F)c(F)c1 (configuration not stated) | Active
74 | CC(C(=O)NCc1cc(C(C)(C)C)nn1-c1cccc(Cl)c1)c1cccc(Cl)c1 (configuration not stated) | Active
75 | CC(C(=O)NCc1cc(C(C)(C)C)nn1-c1cccc(Cl)c1)c1cccc(F)c1 (configuration not stated) | Active
76 | CC(C)(C)c1cc(CNC(=O)Cc2ccc(F)cc2)n(-c2cccc(Cl)c2)n1 | Active
77 | CC(C)(C)c1cc(CNC(=O)Cc2ccc(Cl)cc2)n(-c2cccc(Cl)c2)n1 | Active
